Active and inactive are the calls of the source. No cut-off for these calls is given here.
Legend:
Jurkat [1] = assay: Antiproliferative activity against human Jurkat cells after 72 hrs by MTT assay; format: functional, cell-based
In short: (§1)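 Cells exposed to graded compound concentrations (from 10 mM DMSO stocks) in triplicate for 72 h at 37 °C. Viability measured by MTT. IC50 taken from dose-response curves, given as mean ± SE of at least three independent experiments run in triplicate.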

MCF7 = assay: Antiproliferative activity against human MCF7 cells after 72 hrs by MTT assay; format: functional, cell-based; details: MCF7, 72 h
In short: as §1, with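 “Cells grown in DMEM with 10% FBS, penicillin G and streptomycin. 8 × 10³ cells per well, incubated overnight at 37 °C in 5% CO₂, then” for “Cells”, “h.” for “h at 37 °C.”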

CCRF-CEM = assay: Antiproliferative activity against human CCRF-CEM cells after 72 hrs by MTT assay; format: functional, cell-based
RS4-11 = assay: Antiproliferative activity against human RS4:11 cells after 72 hrs by MTT assay; format: functional, cell-based; details: RS4-11, 72 h
HL-60 = assay: Antiproliferative activity against human HL60 cells after 72 hrs by MTT assay; format: functional, cell-based; details: HL-60, 72 h
[2] = molecular target: T1, Serine/threonine-protein kinase Nek2 (Homo sapiens) (UniProt P51955); assay: Inhibition of recombinant human full-length N-terminal GST-tagged NEK2 expressed in baculovirus infected Sf9 insect cells at 1 uM using MBP as substrate after 30 mins by ADP-Glo reagent based luminescence assay
T1 sequence (whole entry): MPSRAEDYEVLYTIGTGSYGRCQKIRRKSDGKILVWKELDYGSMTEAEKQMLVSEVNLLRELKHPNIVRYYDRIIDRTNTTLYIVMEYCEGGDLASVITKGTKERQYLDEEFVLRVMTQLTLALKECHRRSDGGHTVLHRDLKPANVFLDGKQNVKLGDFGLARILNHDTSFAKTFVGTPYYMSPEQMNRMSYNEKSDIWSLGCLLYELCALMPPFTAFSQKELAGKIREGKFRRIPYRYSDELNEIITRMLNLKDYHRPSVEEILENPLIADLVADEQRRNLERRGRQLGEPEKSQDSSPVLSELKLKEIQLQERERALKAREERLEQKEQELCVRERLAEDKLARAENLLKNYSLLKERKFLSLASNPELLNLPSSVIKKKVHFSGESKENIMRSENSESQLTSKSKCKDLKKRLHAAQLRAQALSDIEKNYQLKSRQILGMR
In short: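 Nek2 activity measured with the bioluminescent ADP-Glo kinase assay, compounds at 1 µM final concentration. Percentage inhibition given as means ± SEM of two independent experiments performed in duplicate.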

HT-29 = assay: Antiproliferative activity against human HT-29 cells after 72 hrs by MTT assay; format: functional, cell-based; details: HT-29, 72 h
In short: as §1, with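 “Cells grown in DMEM with 10% FBS, penicillin G and streptomycin. 8 × 10³ cells per well, incubated overnight at 37 °C in 5% CO₂, then” for “Cells”, “h.” for “h at 37 °C.”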

HeLa [3] = assay: Antiproliferative activity against human HeLa cells after 72 hrs by MTT assay; format: functional, cell-based
In short: as §1, with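 “Cells grown in DMEM with 10% FBS, penicillin G and streptomycin. 8 × 10³ cells per well, incubated overnight at 37 °C in 5% CO₂, then” for “Cells”, “h.” for “h at 37 °C.”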

HeLa [4] = assay: Induction of GSH depletion in human HeLa cells at 0.5 to 10 uM after 30 mins by CMFDA-probe based flow cytometry; format: functional, cell-based; details: in the assay text read “after 12 to 24 hrs” for “after 30 mins”
In short: (§2)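 Cells treated with compound for 12–24 h, harvested, then loaded with 5 µM CMFDA at 37 °C for 30 min. GSH-dependent fluorescence measured by flow cytometry. Means ± S.E.M. of three independent experiments.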

Jurkat [5] = assay: Induction of GSH depletion in human Jurkat cells at 0.5 to 10 uM after 30 mins by CMFDA-probe based flow cytometry; format: functional, cell-based; details: in the assay text read “after 12 to 24 hrs” for “after 30 mins”; in short: as §2
HeLa [6] = assay: Antiproliferative activity against human HeLa cells at 1 uM after 48 hrs in presence of 100 uM TOC by annexin-V staining based assay; format: functional, cell-based
In short: (§3)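 HeLa cells treated with compound at 1.0 µM for 48 h together with 100 µM N-acetyl-L-cysteine or DL-α-tocopherol acetate. Cell death measured by annexin-V assay with flow cytometry. Means ± S.E.M. of three independent experiments.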

HeLa [7] = assay: Antiproliferative activity against human HeLa cells at 1 uM after 48 hrs in presence of 100 uM NAC by annexin-V staining based assay; format: functional, cell-based; in short: as §3
PBL [8] = assay: Cytotoxicity against resting human PBL assessed as reduction in cell viability after 72 hrs by MTT assay; format: cell-based
In short: (§4)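 PBL isolated from healthy donors' buffy coats by density-gradient centrifugation and held overnight in RPMI-1640 with 10% FBS. Non-adherent cells without PHA resuspended at 5 × 10⁵ cells/mL and treated for 72 h. Viability read by MTT. IC50 reported as mean ± SEM of two separate experiments.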

PBL [9] = assay: Cytotoxicity against PHA-stimulated human PBL assessed as reduction in cell viability after 72 hrs by MTT assay; format: cell-based
In short: as §4, with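 “cells” for “cells without PHA”, “cells/mL with 2.5 μg/mL PHA” for “cells/mL”, “given graded compound concentrations.” for “treated for 72 h.”, “MTT after 72 h.” for “MTT.”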

HeLa [10] = assay: Induction of apoptosis in human HeLa cells assessed as cleaved caspase-9 expression at 0.5 to 1 uM after 24 hrs by Western blot analysis; format: functional, cell-based
In short: (§5)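 HeLa cells treated for 24 h and washed in ice-cold PBS. Cells lysed on ice for 30 min and lysate cleared at 15000 x g. 10 μg protein resolved by SDS-PAGE (7.5–15%) and blotted. Membranes blocked with 3% BSA, probed with antibodies to caspase-9 or γH2AX, detected by ECL. Bands quantified and normalized to β-actin, mean±SD of two gels.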

HeLa [11] = assay: Cell cycle arrest in human HeLa cells assessed as decrease in G1 phase at 1 uM after 24 hrs by propidium iodide staining based flow cytometry; format: functional; parameters: scale not given: the % may be the effect or the level left
In short: (§6)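 5 × 10⁵ HeLa cells treated for 24 h at the indicated concentrations, then fixed in ice-cold 70% ethanol. Lysis buffer with RNase A and 0.1% Triton X-100 applied, cells stained with PI, and DNA content read by flow cytometry to give percentage of cells in each phase.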

HeLa [12] = assay: Induction of DNA damage in human HeLa cells assessed as increase in gamma-H2AX level at 0.5 to 1 uM after 24 hrs by Western blot analysis; format: functional, cell-based; in short: as §5
Jurkat [13] = assay: Induction of apoptosis in human Jurkat cells at 100 nM after 24 to 48 hrs by annexin-V/FITC propidium iodide staining based flow cytometry; format: functional, cell-based
In short: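 Cells treated with compound at the indicated concentrations for 24 or 48 h, then double-stained with annexin V-FITC and PI. Phosphatidylserine exposure measured by flow cytometry. Means ± SEM of three independent experiments.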

Jurkat [14] = assay: Induction of mitochondrial membrane depolarization in human Jurkat cells at 10 to 100 nM after 12 to 24 hrs JC-1 staining based flow cytometry; format: functional, cell-based
In short: (§7)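 Cells treated at the indicated concentrations for the indicated times (12 and 24 h). Stained with JC-1 and analyzed by flow cytometry for dissipation of mitochondrial membrane potential.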

HeLa [15] = assay: Induction of mitochondrial membrane depolarization in human HeLa cells at 0.5 to 1 uM after 12 to 24 hrs JC-1 staining based flow cytometry; format: functional, cell-based; in short: as §7
HeLa [16] = assay: Cell cycle arrest in human HeLa cells assessed as decrease in G1 phase at 0.5 to 1 uM after 24 hrs by propidium iodide staining based flow cytometry; format: functional; in short: as §6

| SMILES | IC50 (Jurkat [1]) [nM] | IC50 (MCF7) [nM] | IC50 (CCRF-CEM) [nM] | IC50 (RS4-11) [nM] | IC50 (HL-60) [nM] | inhibition [2] [%] | IC50 (HT-29) [nM] | IC50 (HeLa [3]) [nM] | also measured |
| --- | --- | --- | --- | --- | --- | --- | --- | --- | --- |
| C=C(Br)C(=O)Nc1ccc2c(c1)/C(=C/c1ccc(C)s1)C(=O)N2 | 360 | 3000 | 9 | 50 | 24 | 5 to 20 | 560 | 1600 | – |
| C=C(Br)C(=O)Nc1ccc2c(c1)/C(=C/c1ccc[nH]1)C(=O)N2 | 110 | 700 | 3 | 1 | 140 | 50 | 800 | 500 | Activity (HeLa [4]): Active; Activity (Jurkat [5]): Active; Activity (HeLa [6]): inactive; Activity (HeLa [7]): Active; IC50 (PBL [8]): 1500 nM; IC50 (PBL [9]): 830 to 850 nM; Activity (HeLa [10]): Active; Activity (HeLa [11]): 20%; Activity (HeLa [12]): Active; Activity (Jurkat [13]): Active; Activity (Jurkat [14]): Active; Activity (HeLa [15]): Active |
| C#CC(=O)Nc1ccc2c(c1)/C(=C/c1ccc[nH]1)C(=O)N2 | 340 | 3700 | 50 | 70 | 5800 | 5 to 20 | 2300 | 4400 | Activity (HeLa [16]): inactive |
| C=C(Br)C(=O)Nc1ccc2c(c1)/C(=C\c1sccc1C)C(=O)N2 | 40 | 2300 | 0.9 | 4 | 39 | 5 to 20 | 330 | 450 | Activity (HeLa [4]): Active; Activity (Jurkat [5]): Active; Activity (HeLa [6]): inactive; Activity (HeLa [7]): Active; IC50 (PBL [8]): 450 nM; IC50 (PBL [9]): 1220 nM; Activity (HeLa [10]): Active; Activity (HeLa [11]): 20%; Activity (HeLa [12]): Active; Activity (Jurkat [13]): Active; Activity (Jurkat [14]): Active; Activity (HeLa [15]): Active |
| Nc1ccc2c(c1)C(=Cc1ccsc1)C(=O)N2 | – | – | > 10000 | > 10000 | – | – | – | – | – |
| C=C(Br)C(=O)Nc1ccc2c(c1)/C(=C/c1sccc1C)C(=O)N2 | 30 | 2600 | 0.5 | 0.4 | 13 | 5 to 20 | 1200 | 420 | – |

The remaining molecules from weak to strong by IC50 (CCRF-CEM), led by results:

| IC50 (Jurkat [1]) [nM] | IC50 (MCF7) [nM] | IC50 (CCRF-CEM) [nM] | IC50 (RS4-11) [nM] | IC50 (HL-60) [nM] | inhibition [2] [%] | IC50 (HT-29) [nM] | IC50 (HeLa [3]) [nM] | SMILES | also measured |
| --- | --- | --- | --- | --- | --- | --- | --- | --- | --- |
| 1100 | 3300 | 220 | 220 | 350 | 5 to 20 | 4400 | 4500 | C=C(Br)C(=O)Nc1ccc2c(c1)CC(=O)N2 | – |
| 210 | 1700 | 35 | 2 | 230 | 5 to 20 | 240 | 1700 | C=C(Br)C(=O)Nc1ccc2c(c1)/C(=C/c1cccs1)C(=O)N2 | – |
| 16 | 2300 | 10 | 30 | 15 | 5 to 20 | 5500 | 1800 | C=C(Br)C(=O)Nc1ccc2c(c1)/C(=C\c1cccs1)C(=O)N2 | – |
| 56 | 2100 | 6 | 190 | 770 | 5 to 20 | 310 | 2600 | C=C(Br)C(=O)Nc1ccc2c(c1)/C(=C\c1ccsc1)C(=O)N2 | – |
| 190 | 2800 | 4 | 190 | 350 | 5 to 20 | 600 | 3500 | C=C(Br)C(=O)Nc1ccc2c(c1)/C(=C/c1ccsc1)C(=O)N2 | – |
| 150 | 4400 | 1 | 20 | 12 | 5 to 20 | 300 | 2000 | C=C(Br)C(=O)Nc1ccc2c(c1)/C(=C\c1ccc(C)s1)C(=O)N2 | – |
